≈ marks a conversion by molar mass, not a printed value. Calls of active or inactive are those of the source. The rule behind the calls is not given here.
Tests used:
[1] = system: Klebsiella pneumoniae; test: Antibacterial activity against Klebsiella pneumoniae at 100 ug/ml after 18 hrs by cup plate method; assay type: functional; settings: read-out: DIZ
In short: (§1)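 Agar well diffusion on Mueller-Hinton agar. Inoculum was adjusted to a 0.5 McFarland standard (about […] × 10⁸ CFU/mL) and swabbed over the plate three times, rotating about 60° each time, then the rim was swabbed. Compounds in DMSO went into duplicate 6 mm wells. Plates were incubated at 37 °C for 18 h and inhibition zone diameter read to the nearest mm. DMSO negative control; streptomycin and ciprofloxacin positive controls.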

[2] = system: Bacillus subtilis; test: Antibacterial activity against Bacillus subtilis at 50 ug/ml after 18 hrs by cup plate method; assay type: functional; in short: as §1
[3] = system: Staphylococcus epidermidis; test: Antibacterial activity against Staphylococcus epidermidis at 100 ug/ml after 18 hrs by cup plate method; assay type: functional; settings: read-out: DIZ; in short: as §1
[4] = system: Pseudomonas aeruginosa; test: Antibacterial activity against Pseudomonas aeruginosa at 100 ug/ml after 18 hrs by cup plate method; assay type: functional; settings: read-out: DIZ; in short: as §1
[5] = system: Mycobacterium tuberculosis; test: Antimycobacterial activity against Mycobacterium tuberculosis H37Rv after 3 to 4 weeks by broth microdilution assay; assay type: functional
In short: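 MIC by broth microdilution on compounds active in a single-concentration primary screen. Plates incubated 3–4 weeks at 37 °C in a CO₂ incubator. Wells read visually for absence of growth turbidity.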

[6] = system: Escherichia coli; test: Antibacterial activity against Escherichia coli at 100 ug/ml after 18 hrs by cup plate method; assay type: functional; settings: read-out: DIZ; in short: as §1
[7] = system: Bacillus subtilis; test: Antibacterial activity against Bacillus subtilis at 100 ug/ml after 18 hrs by cup plate method; assay type: functional; settings: read-out: DIZ; in short: as §1
[8] = system: Candida albicans; test: Antifungal activity against Candida albicans MTCC 227 at 100 ug/ml after 48 hrs by cup plate method; assay type: functional; settings: MTCC 227, 48 h, read-out: IZ
In short: (§2)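 Agar well (cup plate) diffusion on potato dextrose agar 39 g/L, with compounds dissolved in DMSO. Plates were incubated at 28 ± 2 °C for 48 h and inhibition zones measured to the nearest mm. Three replicates per treatment. Amphotericin B positive control; solvent control included.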

[9] = system: Klebsiella pneumoniae; test: Antibacterial activity against Klebsiella pneumoniae at 50 ug/ml after 18 hrs by cup plate method; assay type: functional; in short: as §1
[10] = system: Candida albicans; test: Antifungal activity against Candida albicans MTCC 227 at 50 ug/ml after 48 hrs by cup plate method; assay type: functional
In short: (§3)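 Agar well (cup plate) diffusion on potato dextrose agar 39 g/L. Compounds dissolved in DMSO and loaded into 6 mm wells. Incubated at 28 ± 2 °C for 48 h. Inhibition zone diameter measured to the nearest millimetre, three replicates per treatment. DMSO solvent as negative control, amphotericin B as positive control.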

[11] = system: Pseudomonas aeruginosa; test: Antibacterial activity against Pseudomonas aeruginosa at 50 ug/ml after 18 hrs by cup plate method; assay type: functional; in short: as §1
[12] = system: Staphylococcus aureus; test: Antibacterial activity against Staphylococcus aureus at 50 ug/ml after 18 hrs by cup plate method; assay type: functional; settings: read-out: DIZ; in short: as §1
[13] = system: Staphylococcus epidermidis; test: Antibacterial activity against Staphylococcus epidermidis at 50 ug/ml after 18 hrs by cup plate method; assay type: functional; settings: read-out: DIZ; in short: as §1
[14] = system: Staphylococcus aureus; test: Antibacterial activity against Staphylococcus aureus at 100 ug/ml after 18 hrs by cup plate method; assay type: functional; settings: read-out: DIZ; in short: as §1
[15] = system: Escherichia coli; test: Antibacterial activity against Escherichia coli at 50 ug/ml after 18 hrs by cup plate method; assay type: functional; in short: as §1
[16] = system: Candida albicans; test: Antifungal activity against Candida albicans MTCC 227 at 25 ug/ml after 48 hrs by cup plate method; assay type: functional; in short: as §3
[17] = system: Pseudomonas aeruginosa; test: Antibacterial activity against Pseudomonas aeruginosa at 25 ug/ml after 18 hrs by cup plate method; assay type: functional; settings: read-out: DIZ; in short: as §1
[18] = system: Klebsiella pneumoniae; test: Antibacterial activity against Klebsiella pneumoniae at 10 ug/ml after 18 hrs by cup plate method; assay type: functional; in short: as §1
[19] = system: Escherichia coli; test: Antibacterial activity against Escherichia coli at 75 ug/ml after 18 hrs by cup plate method; assay type: functional; settings: read-out: DIZ; in short: as §1
[20] = system: Staphylococcus epidermidis; test: Antibacterial activity against Staphylococcus epidermidis at 10 ug/ml after 18 hrs by cup plate method; assay type: functional; settings: read-out: DIZ; in short: as §1
[21] = system: Staphylococcus epidermidis; test: Antibacterial activity against Staphylococcus epidermidis at 25 ug/ml after 18 hrs by cup plate method; assay type: functional; settings: read-out: DIZ; in short: as §1
[22] = system: Staphylococcus aureus; test: Antibacterial activity against Staphylococcus aureus at 10 ug/ml after 18 hrs by cup plate method; assay type: functional; in short: as §1
[23] = system: Aspergillus sp.; test: Antifungal activity against Aspergillus sp. at 25 ug/ml after 48 hrs by cup plate method; assay type: functional; in short: as §2
[24] = system: Aspergillus niger; test: Antifungal activity against Aspergillus niger at 25 ug/ml after 48 hrs by cup plate method; assay type: functional, organism-based; in short: as §2
[25] = system: Staphylococcus epidermidis; test: Antibacterial activity against Staphylococcus epidermidis at 75 ug/ml after 18 hrs by cup plate method; assay type: functional; settings: read-out: DIZ; in short: as §1
[26] = system: Aspergillus niger; test: Antifungal activity against Aspergillus niger at 75 ug/ml after 48 hrs by cup plate method; assay type: functional; in short: as §2
[27] = system: Pseudomonas aeruginosa; test: Antibacterial activity against Pseudomonas aeruginosa at 10 ug/ml after 18 hrs by cup plate method; assay type: functional; in short: as §1
[28] = system: Pseudomonas aeruginosa; test: Antibacterial activity against Pseudomonas aeruginosa at 75 ug/ml after 18 hrs by cup plate method; assay type: functional; settings: read-out: DIZ; in short: as §1
[29] = system: Staphylococcus aureus; test: Antibacterial activity against Staphylococcus aureus at 25 ug/ml after 18 hrs by cup plate method; assay type: functional; settings: read-out: DIZ; in short: as §1
[30] = system: Klebsiella pneumoniae; test: Antibacterial activity against Klebsiella pneumoniae at 75 ug/ml after 18 hrs by cup plate method; assay type: functional; settings: read-out: DIZ; in short: as §1
[31] = system: Aspergillus sp.; test: Antifungal activity against Aspergillus sp. at 75 ug/ml after 48 hrs by cup plate method; assay type: functional; in short: as §2
[32] = system: Staphylococcus aureus; test: Antibacterial activity against Staphylococcus aureus at 75 ug/ml after 18 hrs by cup plate method; assay type: functional; settings: read-out: DIZ; in short: as §1
[33] = system: Aspergillus sp.; test: Antifungal activity against Aspergillus sp. at 50 ug/ml after 48 hrs by cup plate method; assay type: functional; in short: as §2
[34] = system: Candida albicans; test: Antifungal activity against Candida albicans MTCC 227 at 75 ug/ml after 48 hrs by cup plate method; assay type: functional; settings: MTCC 227, 48 h, read-out: IZ; in short: as §3
[35] = system: Aspergillus sp.; test: Antifungal activity against Aspergillus sp. at 100 ug/ml after 48 hrs by cup plate method; assay type: functional; in short: as §2
[36] = system: Bacillus subtilis; test: Antibacterial activity against Bacillus subtilis at 10 ug/ml after 18 hrs by cup plate method; assay type: functional; settings: read-out: DIZ; in short: as §1
[37] = system: Aspergillus niger; test: Antifungal activity against Aspergillus niger at 100 ug/ml after 48 hrs by cup plate method; assay type: functional; in short: as §2
[38] = system: Klebsiella pneumoniae; test: Antibacterial activity against Klebsiella pneumoniae at 25 ug/ml after 18 hrs by cup plate method; assay type: functional; settings: read-out: DIZ; in short: as §1
[39] = system: Aspergillus niger; test: Antifungal activity against Aspergillus niger at 50 ug/ml after 48 hrs by cup plate method; assay type: functional, organism-based; in short: as §2

SMILES: CCN1C(N2CCN(Cc3ccc([N+](=O)[O-])s3)CC2)=NS(=O)(=O)c2ccccc21
- zone of inhibition at 100 µg/mL [1]: 14 mm
- diameter of the inhibition zone (DIZ) [2]: inactive
- zone of inhibition at 100 µg/mL [3]: 18 mm
- zone of inhibition at 100 µg/mL [4]: 11 mm
- MIC [5]: 4 µg/mL (≈ 9.18 µM)
- zone of inhibition at 100 µg/mL [6]: 15 mm
- zone of inhibition at 100 µg/mL [7]: 16 mm
- zone of inhibition at 100 µg/mL [8]: 14 mm
- diameter of the inhibition zone (DIZ) [9]: inactive
- inhibition zone (IZ) [10]: inactive
- diameter of the inhibition zone (DIZ) [11]: inactive
- zone of inhibition at 50 µg/mL [12]: 10 mm
- zone of inhibition at 50 µg/mL [13]: 12 mm
- zone of inhibition at 100 µg/mL [14]: 11 mm
- diameter of the inhibition zone (DIZ) [15]: inactive

SMILES: CN1C(N2CCN(Cc3ccc([N+](=O)[O-])o3)CC2)=NS(=O)(=O)c2ccccc21
- inhibition zone (IZ) [16]: inactive
- zone of inhibition at 25 µg/mL [17]: 12 mm
- diameter of the inhibition zone (DIZ) [18]: inactive
- zone of inhibition at 100 µg/mL [1]: 19 mm
- zone of inhibition at 75 µg/mL [19]: 29 mm
- diameter of the inhibition zone (DIZ) [2]: inactive
- zone of inhibition at 10 µg/mL [20]: 10 mm
- zone of inhibition at 100 µg/mL [3]: 24 mm
- zone of inhibition at 25 µg/mL [21]: 13 mm
- diameter of the inhibition zone (DIZ) [22]: inactive
- zone of inhibition at 100 µg/mL [4]: 17 mm
- inhibition zone (IZ) [23]: inactive
- MIC [5]: 8 µg/mL (≈ 19.7 µM)
- zone of inhibition at 100 µg/mL [6]: 26 mm
- inhibition zone (IZ) [24]: inactive
- zone of inhibition at 100 µg/mL [7]: 23 mm
- zone of inhibition at 75 µg/mL [25]: 18 mm
- inhibition zone (IZ) [26]: inactive
- diameter of the inhibition zone (DIZ) [27]: inactive
- zone of inhibition at 75 µg/mL [28]: 17 mm
- zone of inhibition at 25 µg/mL [29]: 10 mm
- zone of inhibition at 75 µg/mL [30]: 17 mm
- inhibition zone (IZ) [31]: inactive
- zone of inhibition at 100 µg/mL [8]: 18 mm
- zone of inhibition at 75 µg/mL [32]: 17 mm
- zone of inhibition at 50 µg/mL ([9]; read-out: DIZ): 10 mm
- zone of inhibition at 50 µg/mL ([10]; MTCC 227, 48 h, read-out: IZ): 11 mm
- zone of inhibition at 50 µg/mL ([11]; read-out: DIZ): 10 mm
- inhibition zone (IZ) [33]: inactive
- zone of inhibition at 50 µg/mL [12]: 14 mm
- zone of inhibition at 75 µg/mL [34]: 14 mm
- inhibition zone (IZ) [35]: inactive
- zone of inhibition at 50 µg/mL [13]: 15 mm
- zone of inhibition at 100 µg/mL [14]: 17 mm
- zone of inhibition at 10 µg/mL [36]: 9 mm
- inhibition zone (IZ) [37]: inactive
- zone of inhibition at 25 µg/mL [38]: 12 mm
- inhibition zone (IZ) [39]: inactive
- zone of inhibition at 50 µg/mL ([15]; read-out: DIZ): 15 mm
